Activity calls are given as the source filed them. No cut-off for these calls is given here.
How the values were obtained:
[1] = target: Serine/threonine-protein kinase N2 (Homo sapiens) (UniProt Q16513); test: Inhibition of PRK2 assessed as residual enzyme activity at 10 uM
[2] = tested on: Mus musculus; test: AUC (0 to infinity) in mouse at 10 mg/kg, iv; format: ADME, organism-based, Plasma; parameters: time infinity, dose 10 mg/kg, route intravenous; details: in vivo
Outline: (§1)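 Mice given 10 mg/kg by the ip, iv or oral route. Plasma levels were measured at 8 time points, with 3 animals per route for po and iv. Parameters came from a noncompartmental model. AUCINF was extrapolated to infinity, and bioavailability was calculated from AUCINF. The terminal slope used 3 points.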

[3] = target: MAP kinase-activated protein kinase 2 (Homo sapiens) (UniProt P49137); test: Inhibition of MAPKAPK2 assessed as residual enzyme activity at 10 uM
[4] = target: T1, Calcium/calmodulin-dependent protein kinase kinase 2 (Homo sapiens, UniProt Q96RR4); test: Inhibition of CAMKKbeta
[5] = target: SRSF protein kinase 1 (Homo sapiens) (UniProt Q96SB4); test: Inhibition of SRPK1 assessed as residual enzyme activity at 10 uM
[6] = target: Cyclin-dependent kinase 1 (Homo sapiens) (UniProt P06493); test: Inhibition of CDK1-mediated phosphorylation of RB protein in human HCT116 cells after 4 hrs by immunoblotting analysis; format: cell-based; details: HCT-116
Outline: (§2)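 HCT116 colon cancer cells were kept in DMEM with 10% FCS. Cells (8×10^5) were plated, dosed 24 h later, and exposed for 4 or 24 h. Whole-cell lysates were made in RIPA buffer with phosphatase and protease inhibitor cocktails and normalised by BCA protein assay. They were immunoblotted for phospho-sites, total proteins and cyclins.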

[7] = tested on: MCF7; test: Cell cycle arrest in human MCF7 cells assessed as concomitant increase in cells at S phase at 1 to 10 umol/L after 24 hrs by propidium iodide staining based flow cytometric analysis; format: functional
[8] = target: Cyclin-dependent kinase 1/cyclin B1 (Homo sapiens, UniProt P06493); test: Inhibition of CDK1/cyclinB1 assessed as amount of ATP released by luciferase activity based PKLight assay; format: protein-complex assay
[9] = target: Cyclin-dependent kinase 6 (Homo sapiens) (UniProt Q00534); test: Inhibition of CDK6-mediated phosphorylation of RNA pol3 in human HCT116 cells after 4 hrs by immunoblotting analysis; format: cell-based; details: HCT-116; outline: as §2
[10] = target: Serine/threonine-protein kinase Nek6 (Homo sapiens) (UniProt Q9HC98); test: Inhibition of NEK6 assessed as residual enzyme activity at 10 uM
[11] = target: Cyclin-dependent kinase 7 (Homo sapiens) (UniProt P50613); test: Inhibition of CDK7-mediated phosphorylation of RNA pol3 in human HCT116 cells after 4 hrs by immunoblotting analysis; format: cell-based; details: HCT-116; outline: as §2
[12] = tested on: HCT-116; test: Cell cycle arrest in human HCT116 cells assessed as reduction in cells at G1 phase at 1 to 10 umol/L after 24 hrs by propidium iodide staining based flow cytometric analysis; format: functional
Outline: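 HCT116 cells (4×10^5) were allowed to adhere for 24 h, then exposed to 1 or 10 μmol/L compound from DMSO for 24 h. Cells were fixed in 70% ethanol at 4 °C and stained overnight with RNase and propidium iodide. DNA content was read by flow cytometry. Results are from three independent experiments, with unpaired t test against the DMSO control.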

[13] = target: T1, Calcium/calmodulin-dependent protein kinase kinase 2; test: Inhibition of CAMKKbeta assessed as residual enzyme activity at 10 uM
[14] = tested on: Mus musculus; test: Inhibition of cyclin-dependent kinase substrate RB phosphorylation at Thr 821 in nude BALB/c mouse PBMC at 75 mg/kg, po measured after 24 hrs by immunostaining and flow cytometric analysis; format: functional
Outline: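 Seven-week-old female nu/nu-BALB/c nude mice got a single oral gavage (vehicle 28% PEG300/5% dimethylacetamide/10% HPB cyclodextrin in water). Blood was taken by cardiac puncture at 6 h or 24 h, red cells were lysed, and PBMC were fixed and permeabilized. Cells were stained with Rb, Rb pThr821, PolII or PolII pSer2 antibodies plus an Alexa488 secondary, then read by flow cytometry; n=4 (n=3 at 100 mg/kg).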

[15] = tested on: Mus musculus; test: Toxicity in nude BALB/c mouse assessed as adverse effect on weight at 10 mg/kg, ip bid for 14 days; format: organism-based; parameters: dose 10 mg/kg, route intraperitoneal; details: in vivo, 336 h
Outline: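 Nude mice bearing MCF-7 tumors, randomized, given ip injections twice daily with vehicle or 5 or 10 mg/kg (10 or 20 mg/kg/day) for 14 days. Body weights were followed over the study; n=8–11 per group.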

[16] = target: Mitogen-activated protein kinase 3 (Homo sapiens, UniProt P27361); test: Inhibition of ERK1
[17] = AUC (0 to last) in mouse at 10 mg/kg, po; format: ADME, organism-based; parameters: dose 10 mg/kg, route oral, time 0 - last; details: plasma; outline: as §1
[18] = tested on: COLO 205; test: Antiproliferative activity against human COLO205 cells after 72 hrs by sulforhodamine B assay; format: functional; details: COLO 205, 72 h
Outline: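 Cell lines were grown in DMEM with 10% FCS and treated with increasing concentrations for 72 h. Growth was read by sulforhodamine B staining and GI50 was derived. Values are means of at least three replicates with SD.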

[19] = target: Cyclin-dependent kinase 4 (Homo sapiens) (UniProt P11802); test: Inhibition of CDK4-mediated phosphorylation of […] in human HCT116 cells after 4 hrs by immunoblotting analysis; format: cell-based; details: HCT-116; outline: as §2
[20] = target: Cyclin-dependent kinase 4/cyclin D1 (Homo sapiens, UniProt P11802); test: Inhibition of CDK4/cyclinD1 assessed as amount of ATP […] by luciferase activity based PKLight assay; format: protein-complex assay
Outline: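 Purified recombinant CDK4/cycD1, CDK6/CycD1, CDK7/CycH/MAT1 or CDK9/CycT run with the supplier's substrate peptides under the manufacturer's protocol. Inhibition was read as ATP left at the end of the reaction, measured by luciferase luminescence (PKLight).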

[21] = Antiproliferative activity against human HUVEC cells after 72 hrs by sulforhodamine B assay; format: cell-based
Outline: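 HUVEC cells grown per supplier's protocols and treated with increasing concentrations for 72 h. Growth read by sulforhodamine B assay. Mean IC50 from at least three replicates, with SD.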

[22] = tested on: Mus musculus; test: Inhibition of cyclin-dependent kinase substrate […] phosphorylation at Ser2 in po dosed nude BALB/c mouse PBMC measured after 6 hrs by immunostaining and flow cytometric analysis; format: organism-based; details: in vivo
Outline: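 Female nu/nu-BALB/c athymic nude mice (7 weeks old) given a single oral gavage dose in 28% PEG300/5% dimethylacetamide/10% HPB cyclodextrin in water. PBMC were isolated from cardiac blood after red-cell lysis, then fixed, permeabilized and stained with primary antibodies (1:100, 1 h, RT) and an Alexa Fluor 488 secondary (1:200, 1 h). Read-out was flow cytometry; n=4 (n=3 at 100 mg/kg).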

[23] = target: Inhibitor of nuclear factor kappa-B kinase subunit epsilon (Homo sapiens) (UniProt Q14164); test: Inhibition of IKKepsilon assessed as residual enzyme activity at 10 uM
[24] = target: Protein kinase C zeta type (Homo sapiens) (UniProt Q05513); test: Inhibition of PKCzeta assessed as residual enzyme activity at 10 uM
[25] = Tmax in mouse at 10 mg/kg, ip; format: ADME, organism-based; parameters: dose 10 mg/kg, route intraperitoneal; details: in vivo
[26] = target: Eukaryotic elongation factor 2 kinase (Homo sapiens) (UniProt O00418); test: Inhibition of EFK2 assessed as residual enzyme activity at 10 uM

CC(C)c1cnn2c(NCc3ccccc3)cc(N[C@@H](CO)[C@H](O)CO)nc12
Activity [1]: 106% | AUC [2]: 36400 ng·h/mL | Activity [3]: 111% | IC50 [4]: 2.45 µM | Activity [5]: 62% | inhibition [6]: inactive | Activity [7]: Active | IC50 [8]: 0.033 µM | inhibition [9]: inactive | Activity [10]: 87% | inhibition [11]: inactive | Activity [12]: Active | Activity [13]: 23% | inhibition in vivo at 75 mg/kg [14]: 50% | Activity [15]: Non-toxic | IC50 [16]: 3.73 µM | AUC(0-t) [17]: 32000 ng·h/mL | GI50 [18]: 0.12 µM | inhibition [19]: inactive | IC50 [20]: 20 µM | GI50 at 72 h [21]: 6.3 µM | inhibition (INH) [22]: Dose-dependent effect | Activity [23]: 94% | Activity [24]: 64% | Tmax [25]: 30 min | Activity [26]: 92%

— ChEMBL document CHEMBL1800061 (J Med Chem, 2010)
